B1: hEXO1-Δ423–507: internal deletion variant (protein)
chain: MGIQGLLQFIKEASEPIHVRKYKGQVVAVDTYCWLHKGAIACAEKLAKGEPTDRYVGFCMKFVNMLLSHGIKPILVFDGCTLPSKKEVERSRRERRQANLLKGKQLLREGKVSEARECFTRSINITHAMAHKVIKAARSQGVDCLVAPYEADAQLAYLNKAGIVQAIITEDSDLLAFGCKKVILKMDQFGNGLEIDQARLGMCRQLGDVFTEEKFRYMCILSGCDYLSSLRGIGLAKACKVLRLANNPDIVKVIKKIGHYLKMNITVPEDYINGFIRANNTFLYQLVFDPIKRKLIPLNAYEDDVDPETLSYAGQYVDDSIALQIALGNKDINTFEQIDDYNPDTAMPAHSRSHSWDDKTCQKSANVSSIWHRNYSPRPESGTVSDAPQLKENPSTVGVERVISTKGLNLPRKSSIVKRPRSCSSDSTDCVSNKVSIQPLDETAVTDKENNLHESEYGDQEGKRLVDTDVARNSSDDIPNNHIPGDHIPDKATVFTDEESYSFESSKFTRTISPPTLGTLRSCFSWSGGLGDFSRTPSPSPSTALQQFRRKSDSPTSLPENNMSDVSQLKSEESSDDESHPLREEACSSQSQESGEFSLQSSNASKLSQCSSKDSDSEESDCNIKLLDSQSDQTSKLRLSHFSKKDTPLRNKVPGLYKSSSADSLSTTKIKPLGPARASGLSKKPASIQKRKHHNAENKPGLQIKLNELWKNFGFKKDSEKLPPCKKPLSPVRDNIQLTPEAEEDIFNKPECGRVQRAIFQ
modifications: 35S-cysteine label; left off: myc, C-terminal, state not stated | His6, C-terminal, state not stated
B2: YFP-hEXO1-S702X: COOH-terminally truncated version of YFP-hEXO1, truncated from amino acid 702 (protein, UniProt Q9UQ84 1-701, looked up, fragment)
chain: MGIQGLLQFIKEASEPIHVRKYKGQVVAVDTYCWLHKGAIACAEKLAKGEPTDRYVGFCMKFVNMLLSHGIKPILVFDGCTLPSKKEVERSRRERRQANLLKGKQLLREGKVSEARECFTRSINITHAMAHKVIKAARSQGVDCLVAPYEADAQLAYLNKAGIVQAIITEDSDLLAFGCKKVILKMDQFGNGLEIDQARLGMCRQLGDVFTEEKFRYMCILSGCDYLSSLRGIGLAKACKVLRLANNPDIVKVIKKIGHYLKMNITVPEDYINGFIRANNTFLYQLVFDPIKRKLIPLNAYEDDVDPETLSYAGQYVDDSIALQIALGNKDINTFEQIDDYNPDTAMPAHSRSHSWDDKTCQKSANVSSIWHRNYSPRPESGTVSDAPQLKENPSTVGVERVISTKGLNLPRKSSIVKRPRSAELSEDDLLSQYSLSFTKKTKKNSSEGNKSLSFSEVFVPDLVNGPTNKKSVSTPPRTRNKFATFLQRKNEESGAVVVPGTRSRFFCSSDSTDCVSNKVSIQPLDETAVTDKENNLHESEYGDQEGKRLVDTDVARNSSDDIPNNHIPGDHIPDKATVFTDEESYSFESSKFTRTISPPTLGTLRSCFSWSGGLGDFSRTPSPSPSTALQQFRRKSDSPTSLPENNMSDVSQLKSEESSDDESHPLREEACSSQSQESGEFSLQSSNASKLSQCSSKDSD
modifications: N-terminal YFP tag
B3: hEXO1-S702X; Δ423–507: truncated from amino acid 702 with internal deletion between amino acids 423 and 507; depleted of two hMLH1 interaction regions (protein)
chain: MGIQGLLQFIKEASEPIHVRKYKGQVVAVDTYCWLHKGAIACAEKLAKGEPTDRYVGFCMKFVNMLLSHGIKPILVFDGCTLPSKKEVERSRRERRQANLLKGKQLLREGKVSEARECFTRSINITHAMAHKVIKAARSQGVDCLVAPYEADAQLAYLNKAGIVQAIITEDSDLLAFGCKKVILKMDQFGNGLEIDQARLGMCRQLGDVFTEEKFRYMCILSGCDYLSSLRGIGLAKACKVLRLANNPDIVKVIKKIGHYLKMNITVPEDYINGFIRANNTFLYQLVFDPIKRKLIPLNAYEDDVDPETLSYAGQYVDDSIALQIALGNKDINTFEQIDDYNPDTAMPAHSRSHSWDDKTCQKSANVSSIWHRNYSPRPESGTVSDAPQLKENPSTVGVERVISTKGLNLPRKSSIVKRPRSCSSDSTDCVSNKVSIQPLDETAVTDKENNLHESEYGDQEGKRLVDTDVARNSSDDIPNNHIPGDHIPDKATVFTDEESYSFESSKFTRTISPPTLGTLRSCFSWSGGLGDFSRTPSPSPSTALQQFRRKSDSPTSLPENNMSDVSQLKSEESSDDESHPLREEACSSQSQESGEFSLQSSNASKLSQCSSKDSD
modifications: 35S-cysteine label
B4: YFP-hEXO1-F506A;F507A: MIP-box (putative PIP-box) substitution variant of YFP-hEXO1 (protein, UniProt Q9UQ84 1-846, looked up, variant F506A F507A)
Exonuclease 1: MGIQGLLQFIKEASEPIHVRKYKGQVVAVDTYCWLHKGAIACAEKLAKGEPTDRYVGFCMKFVNMLLSHGIKPILVFDGCTLPSKKEVERSRRERRQANLLKGKQLLREGKVSEARECFTRSINITHAMAHKVIKAARSQGVDCLVAPYEADAQLAYLNKAGIVQAIITEDSDLLAFGCKKVILKMDQFGNGLEIDQARLGMCRQLGDVFTEEKFRYMCILSGCDYLSSLRGIGLAKACKVLRLANNPDIVKVIKKIGHYLKMNITVPEDYINGFIRANNTFLYQLVFDPIKRKLIPLNAYEDDVDPETLSYAGQYVDDSIALQIALGNKDINTFEQIDDYNPDTAMPAHSRSHSWDDKTCQKSANVSSIWHRNYSPRPESGTVSDAPQLKENPSTVGVERVISTKGLNLPRKSSIVKRPRSAELSEDDLLSQYSLSFTKKTKKNSSEGNKSLSFSEVFVPDLVNGPTNKKSVSTPPRTRNKFATFLQRKNEESGAVVVPGTRSRAACSSDSTDCVSNKVSIQPLDETAVTDKENNLHESEYGDQEGKRLVDTDVARNSSDDIPNNHIPGDHIPDKATVFTDEESYSFESSKFTRTISPPTLGTLRSCFSWSGGLGDFSRTPSPSPSTALQQFRRKSDSPTSLPENNMSDVSQLKSEESSDDESHPLREEACSSQSQESGEFSLQSSNASKLSQCSSKDSDSEESDCNIKLLDSQSDQTSKLRLSHFSKKDTPLRNKVPGLYKSSSADSLSTTKIKPLGPARASGLSKKPASIQKRKHHNAENKPGLQIKLNELWKNFGFKKDSEKLPPCKKPLSPVRDNIQLTPEAEEDIFNKPECGRVQRAIFQ
modifications: N-terminal YFP tag
B5: hEXO1-K418A: NLS mutant (protein, UniProt Q9UQ84 1-846, looked up, variant K418A)
Exonuclease 1: MGIQGLLQFIKEASEPIHVRKYKGQVVAVDTYCWLHKGAIACAEKLAKGEPTDRYVGFCMKFVNMLLSHGIKPILVFDGCTLPSKKEVERSRRERRQANLLKGKQLLREGKVSEARECFTRSINITHAMAHKVIKAARSQGVDCLVAPYEADAQLAYLNKAGIVQAIITEDSDLLAFGCKKVILKMDQFGNGLEIDQARLGMCRQLGDVFTEEKFRYMCILSGCDYLSSLRGIGLAKACKVLRLANNPDIVKVIKKIGHYLKMNITVPEDYINGFIRANNTFLYQLVFDPIKRKLIPLNAYEDDVDPETLSYAGQYVDDSIALQIALGNKDINTFEQIDDYNPDTAMPAHSRSHSWDDKTCQKSANVSSIWHRNYSPRPESGTVSDAPQLKENPSTVGVERVISTKGLNLPRKSSIVARPRSAELSEDDLLSQYSLSFTKKTKKNSSEGNKSLSFSEVFVPDLVNGPTNKKSVSTPPRTRNKFATFLQRKNEESGAVVVPGTRSRFFCSSDSTDCVSNKVSIQPLDETAVTDKENNLHESEYGDQEGKRLVDTDVARNSSDDIPNNHIPGDHIPDKATVFTDEESYSFESSKFTRTISPPTLGTLRSCFSWSGGLGDFSRTPSPSPSTALQQFRRKSDSPTSLPENNMSDVSQLKSEESSDDESHPLREEACSSQSQESGEFSLQSSNASKLSQCSSKDSDSEESDCNIKLLDSQSDQTSKLRLSHFSKKDTPLRNKVPGLYKSSSADSLSTTKIKPLGPARASGLSKKPASIQKRKHHNAENKPGLQIKLNELWKNFGFKKDSEKLPPCKKPLSPVRDNIQLTPEAEEDIFNKPECGRVQRAIFQ
modifications: N-terminal YFP tag

Key:
hMLH1 [1] = assay: Interaction of hEXO1 variants with hMLH1; format: binding, human; conditions: GST-hMLH1 pull-down, 35S-labeled IVTT protein; Fig. S1
[2] = tested on: PCNA replication foci in NIH3T3 cells; format: cell-based, murine; conditions: for Small foci (CFP-PCNA) / Large foci (CFP-PCNA) / Mid Foci (CFP-PCNA): CFP channel (CFP-PCNA) in cells co-expressing the hEXO1 protein, 50 co-transfected cells; for Small foci (CFP-PCNA): early S-phase foci; for Large foci (CFP-PCNA): late S-phase foci; for Mid Foci (CFP-PCNA): mid S-phase foci; for foci formation and co-localization with PCNA during S-phase: NIH3T3 cells co-transfected with CFP-PCNA, 24–48 h; for sub-cellular localization: NIH3T3 cells, confocal imaging
In short: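 Murine NIH3T3 cells were kept in DMEM with 10% FBS and penicillin/streptomycin at 37 °C, 10% CO₂. Cells (2*10⁵ per glass-bottom dish) were seeded 24 h before ExGen500 co-transfection with 3 μg total plasmid (CFP-PCNA plus YFP fusion). Confocal imaging at 24–48 h. Co-transfected cells were counted and binned by pattern, e.g. "no foci" (diffuse CFP-PCNA, diffuse nuclear YFP).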

hMLH1 [3] = conditions: MIP-box mutant; ref [52]; cited from earlier work
[4] = tested on: laser induced DNA double strand breaks in HeLa cells; format: cell-based; conditions: laser irradiation
[5] = tested on: laser induced DNA double strand breaks in HeLa cells; conditions: NLS mutant, ref [43]; cited from earlier work

| Molecule | hMLH1 interaction (hMLH1 [1]) | Small foci (CFP-PCNA) [2] [%] | Large foci (CFP-PCNA) [2] [%] | Mid Foci (CFP-PCNA) [2] [%] | foci formation and co-localization with PCNA during S-phase [2] | sub-cellular localization [2] | further results |
| --- | --- | --- | --- | --- | --- | --- | --- |
| B1 | sustain partial hMLH1 interaction | – | – | – | – | – | – |
| B2 | sustain partial hMLH1 interaction | 18 | 8 | 20 | none of the variant proteins were able to form foci or co-localize with PCNA during S-phase | strictly nuclear | – |
| B3 | incapable of hMLH1 interaction | – | – | – | – | – | – |
| B4 | – | 4 | 0 | 0 | unable to associate with PCNA in replication foci | higher degree of cytoplasmic distribution | effect of expression on S-phase distribution ([2]; NIH3T3 cells co-expressing CFP-PCNA): only very few S-phase cells, co-expressing this variant and PCNA were observed; influence of mutation on hEXO1 hMLH1 interaction (hMLH1 [3]): influence hEXO1 hMLH1 interactions |
| B5 | – | – | – | – | – | – | nuclear translocation in response to laser induced DNA damage [4]: translocated from the cytoplasm into the nucleus in response to laser induced DNA damage; nuclear localization in untreated cells [5]: excluded from the nucleus in untreated cells |

Reference: PMC4586255 (DNA repair, 2010)
